Measurements as given in ChEMBL document CHEMBL1140709, “Design, synthesis, and biological evaluation of (E)-styrylbenzylsulfones as novel anticancer agents” (J Med Chem, 2008).
One block for each molecule: values may come before it. The source made the active and inactive calls. The rule behind the calls is not given here.

Assays:
[1] = system: BT-20; assay: Antitumor activity against human BT20 cells by trypan blue exclusion assay; type: functional, cell-based
Method in brief: (§1)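 Tumour cells were grown in DMEM or RPMI with 10% fetal bovine serum and 1 unit/mL penicillin-streptomycin. They were seeded in six-well dishes at 1.0 × 10⁵ cells/mL/well, and compound was added 24 h later over a range of concentrations. After 96 h of exposure, viable cells in duplicate wells were counted by trypan blue exclusion.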

[2] = system: DLD-1; assay: Antitumor activity against human DLD1 cells by trypan blue exclusion assay; type: functional, cell-based; method in brief: as §1
[3] = system: DU-145; assay: Antitumor activity against AR-negative human DU145 cells by trypan blue exclusion assay; type: functional, cell-based; method in brief: as §1
[4] = Antitumor activity against human H157 cells by trypan blue exclusion assay; type: functional, cell-based; conditions: NCI-H157; method in brief: as §1
[5] = Antitumor activity against human RF1 cells by trypan blue exclusion assay; type: functional, cell-based; method in brief: as §1
[6] = system: Daudi; assay: Antitumor activity against human Daudi cells by trypan blue exclusion assay; type: functional, cell-based; method in brief: as §1
[7] = system: HCT-15; assay: Antitumor activity against human HCT15 cells by trypan blue exclusion assay; type: functional, cell-based; method in brief: as §1
[8] = Antitumor activity against human MES-SA cells by trypan blue exclusion assay; type: functional, cell-based; method in brief: as §1
[9] = Antitumor activity against human Namalwa cells by trypan blue exclusion assay; type: functional, cell-based; conditions: NAMALVA; method in brief: as §1
[10] = system: MCF7; assay: Antitumor activity against ER-positive human MCF7 cells by trypan blue exclusion assay; type: functional, cell-based; method in brief: as §1
[11] = Antitumor activity against human U87 cells by trypan blue exclusion assay; type: functional, cell-based, U-87MG ATCC; conditions: U-87 MG; method in brief: as §1
[12] = system: BT-20; assay: Antitumor activity against human BT20 xenografted athymic NCR-nu/nu mouse at 50 mg/kg, ip after 22 days
[13] = system: MIA PaCa-2; assay: Antitumor activity against human MiaPaCa2 cells by trypan blue exclusion assay; type: functional, cell-based; method in brief: as §1
[14] = system: BT-20; assay: Antitumor activity against ER-negative human BT20 xenografted athymic NCR-nu/nu mouse at 50 mg/kg, ip every 2 days after 22 days; conditions: route intraperitoneal
[15] = system: SK-MEL-28; assay: Antitumor activity against human SK-MEL-28 cells by trypan blue exclusion assay; type: functional, cell-based; method in brief: as §1
[16] = system: OVCAR-3; assay: Antitumor activity against human OVCAR-3 cells by trypan blue exclusion assay; type: functional, cell-based; method in brief: as §1
[17] = system: Raji; assay: Antitumor activity against human Raji cells by trypan blue exclusion assay; type: functional, cell-based; method in brief: as §1
[18] = system: CEM/C2; assay: Antitumor activity against human multidrug-resistant CEM/C2 cells by trypan blue exclusion assay; type: functional, cell-based; method in brief: as §1
[19] = system: COLO 205; assay: Antitumor activity against human COLO205 cells by trypan blue exclusion assay; type: functional, cell-based; method in brief: as §1
[20] = system: HUVEC; assay: Cell cycle arrest in HUVEC cells by accumulation at G1 phase by FACS analysis; type: functional, cell-based; conditions: Homo sapiens
Method in brief: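 HUVEC were exposed to 20 nM compound in medium with 10% fetal bovine serum. At 24 h intervals, cells were fixed, stained with propidium iodide and analysed for DNA content by flow cytometry.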

[21] = system: AGS; assay: Antitumor activity against human AGS cells by trypan blue exclusion assay; type: functional, cell-based; method in brief: as §1
[22] = system: CCRF-CEM; assay: (§2) Antitumor activity against human CEM cells by trypan blue exclusion assay; type: functional, cell-based; method in brief: as §1
[23] = Antitumor activity against human RF48 cells by trypan blue exclusion assay; type: functional, cell-based; method in brief: as §1
[24] = Antitumor activity against human N417 cells by trypan blue exclusion assay; type: functional, cell-based; method in brief: as §1
[25] = Antitumor activity against human multidrug-resistant MES-SA/DX5 cells by trypan blue exclusion assay; type: functional, cell-based; method in brief: as §1
[26] = system: A549; assay: Antitumor activity against human A549 cells by trypan blue exclusion assay; type: functional, cell-based; method in brief: as §1
[27] = system: MOLT-4; assay: Antitumor activity against human MOLT4 cells by trypan blue exclusion assay; type: functional, cell-based; method in brief: as §1
[28] = system: T47D; assay: Antitumor activity against ER-positive human T47D cells by trypan blue exclusion assay; type: functional, cell-based; method in brief: as §1
[29] = Antitumor activity against human H187 cells by trypan blue exclusion assay; type: functional, cell-based; conditions: NCI-H187; method in brief: as §1
[30] = system: PC-3; assay: Antitumor activity against […] human PC3 cells by trypan blue exclusion assay; type: functional, cell-based; method in brief: as §1
[31] = system: BT-20; assay: Antitumor activity against ER-negative human BT20 xenografted athymic NCR-nu/nu mouse at 25 mg/kg, ip for every 4 days after 22 days; conditions: route intraperitoneal
[32] = system: CCRF-CEM; assay: as §2; type: functional, cell-based; method in brief: as §1; remark: listed apart in the source

Structure (SMILES): COc1ccc(CS(=O)(=O)/C=C/c2cc(OC)ccc2OC)cc1
- IC50 [1]: > 20 µM
- IC50 [2]: > 20 µM
- IC50 [3]: > 20 µM
- IC50 [4]: > 20 µM

Structure (SMILES): COc1cc(OC)c(/C=C/S(=O)(=O)Cc2ccc(OC(F)(F)F)cc2)c(OC)c1
- IC50 [1]: 3 µM
- IC50 [2]: 4 µM
- IC50 [3]: 4 µM
- IC50 [4]: 6 µM

Structure (SMILES): COc1cc(OC)c(/C=C/S(=O)(=O)Cc2ccc(OC)c(OC)c2OC)c(OC)c1
- IC50 [1]: 15 µM
- IC50 [2]: 15 µM
- IC50 [3]: 12.5 µM
- IC50 [4]: 15 µM

Structure (SMILES): COc1ccc(CS(=O)(=O)/C=C/c2cc(OC)c(OC)c(OC)c2)cc1
- IC50 [1]: > 20 µM
- IC50 [2]: > 20 µM
- IC50 [3]: > 20 µM
- IC50 [4]: > 20 µM

Structure (SMILES): COc1ccc(CS(=O)(=O)/C=C/c2c(OC)cc(O)cc2OC)cc1O
- IC50 [1]: 0.25 µM
- IC50 [2]: 0.5 µM
- IC50 [3]: 0.5 µM
- IC50 [4]: 0.5 µM

Structure (SMILES): COc1cc(OC)c(/C=C/S(=O)(=O)Cc2ccc([N+](=O)[O-])cc2)c(OC)c1
- IC50 [1]: 15 µM
- IC50 [2]: 15 µM
- IC50 [3]: 15 µM
- IC50 [4]: 20 µM

Structure (SMILES): COc1ccc(CS(=O)(=O)/C=C/c2c(OC)cc(OC)cc2OC)cc1
- IC50 [5]: 0.008 µM
- IC50 [6]: 0.008 µM
- IC50 [7]: 0.02 µM
- IC50 [8]: 0.01 µM
- IC50 [9]: 0.015 µM
- IC50 [1]: 0.02 µM
- IC50 [2]: 0.04 µM
- IC50 [10]: 0.003 µM
- IC50 [3]: 0.025 µM
- IC50 [11]: 0.04 µM
- Activity [12]: Active
- IC50 [13]: 0.008 µM
- Activity [14]: 67.5 mm3
- IC50 [15]: 0.04 µM
- IC50 [16]: 0.008 µM
- IC50 [17]: 0.009 µM
- IC50 [18]: 0.01 µM
- IC50 [19]: 0.015 µM
- IC50 [4]: 0.03 µM
- Activity [20]: Active
- IC50 [21]: 0.02 µM
- IC50 [22]: 0.03 µM
- IC50 [23]: 0.01 µM
- IC50 [24]: 0.008 µM
- IC50 [25]: 0.01 µM
- IC50 [26]: 0.02 µM
- IC50 [27]: 0.009 µM
- IC50 [28]: 0.025 µM
- IC50 [29]: 0.015 µM
- IC50 [30]: 0.03 µM
- Activity [31]: 74 mm3
- IC50 [32]: 0.03 µM

Structure (SMILES): COc1cc(OC)c(/C=C/S(=O)(=O)Cc2ccc(C(=O)O)cc2)c(OC)c1
- IC50 [1]: 15 µM
- IC50 [2]: 15 µM
- IC50 [3]: 10 µM
- IC50 [4]: 17.5 µM

Structure (SMILES): COc1ccc(CS(=O)(=O)/C=C/c2ccc(OC)c(OC)c2OC)cc1
- IC50 [1]: > 20 µM
- IC50 [2]: > 20 µM
- IC50 [3]: > 20 µM
- IC50 [4]: > 20 µM

Structure (SMILES): COc1cc(OC)c(/C=C/S(=O)(=O)Cc2ccc(Cl)cc2)c(OC)c1
- IC50 [1]: 10 µM
- IC50 [2]: 15 µM
- IC50 [3]: 7.5 µM
- IC50 [4]: 15 µM

Second part, led by results:

- IC50 [1]: > 20 µM
- IC50 [2]: > 20 µM
- IC50 [3]: > 20 µM
Structure (SMILES): COc1ccc(CS(=O)(=O)/C=C/c2c(C)cccc2C)cc1
- IC50 [4]: > 20 µM

- IC50 [1]: > 20 µM
- IC50 [2]: > 20 µM
- IC50 [3]: > 20 µM
Structure (SMILES): COc1ccc(CS(=O)(=O)/C=C/c2cc(OC)cc(OC)c2)cc1
- IC50 [4]: > 20 µM

- IC50 [1]: 2.5 µM
- IC50 [2]: 4 µM
- IC50 [3]: 2 µM
Structure (SMILES): COc1ccc(CS(=O)(=O)/C=C/c2ccc(F)cc2Cl)cc1
- IC50 [4]: 2.5 µM

- IC50 [1]: 5 µM
- IC50 [2]: 7.5 µM
- IC50 [3]: 3.5 µM
Structure (SMILES): COc1ccc(CS(=O)(=O)/C=C/c2ccccc2OC)cc1
- IC50 [4]: 5 µM

- IC50 [1]: > 20 µM
- IC50 [2]: > 20 µM
- IC50 [3]: > 20 µM
Structure (SMILES): COc1ccc(/C=C/S(=O)(=O)Cc2ccc(OC)cc2)cc1
- IC50 [4]: > 20 µM

- IC50 [1]: > 20 µM
- IC50 [2]: > 20 µM
- IC50 [3]: > 20 µM
Structure (SMILES): COc1ccc(CS(=O)(=O)/C=C/c2ccc(OC)cc2OC)cc1
- IC50 [4]: > 20 µM

- IC50 [1]: > 20 µM
- IC50 [2]: > 20 µM
- IC50 [3]: > 20 µM
Structure (SMILES): COc1ccc(CS(=O)(=O)/C=C/c2ccc(N)cc2)cc1
- IC50 [4]: > 20 µM
